In ChEMBL document CHEMBL1135705, “Correlation of the antibacterial activities of cationic peptide antibiotics and cationic steroid antibiotics” (2002):
Converted amounts (≈) assume the structure as drawn.

Legend:
[1] = Compound was evaluated for minimum hemolytic concentration; assay type: functional
Outline: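 Hemolysis was tested up to 200 µg/mL. Higher concentrations could not be used because of limited solubility.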

Salmonella typhimurium = test: Antibacterial activity against Gram-negative bacteria -Salmonella Typhimurium (ATCC 14028); assay type: functional, Salmonella enterica subsp. enterica serovar Typhimurium; conditions: Salmonella enterica
Streptococcus pyogenes = test: Antibacterial activity against Gram-positive bacteria-Streptococcus pyogenes (ATCC 19615); assay type: functional
Escherichia coli = test: Antibacterial activity against Gram-negative bacteria- Escherichia coli (ATCC 25922); assay type: functional
Staphylococcus aureus = test: Antibacterial activity against Gram-positive bacteria -S. aureus (ATCC 25923); assay type: functional

| MIC (Salmonella typhimurium) [µg/mL] | MIC (Streptococcus pyogenes) [µg/mL] | MIC (Escherichia coli) [µg/mL] | MIC (Staphylococcus aureus) [µg/mL] | Compound | MHC [1] [µg/mL] |
| --- | --- | --- | --- | --- | --- |
| 12 (≈ 17.7 µM) | 1.6 (≈ 2.36 µM) | 7.3 (≈ 10.7 µM) | 2 (≈ 2.95 µM) | C[C@H](CCCNCCCNCCCN)[C@H]1CC[C@H]2[C@@H]3[C@H](OCCCN)CC4C[C@H](OCCCN)CC[C@]4(C)[C@H]3C[C@H](OCCCN)[C@]12C (stereo not given in full) | > 200 |
| 25 (≈ 36.8 µM) | 3 (≈ 4.42 µM) | 6.6 (≈ 9.72 µM) | 4.6 (≈ 6.77 µM) | C[C@H](CCCN(CCCN)CCCN)[C@H]1CC[C@H]2[C@@H]3[C@H](OCCCN)CC4C[C@H](OCCCN)CC[C@]4(C)[C@H]3C[C@H](OCCCN)[C@]12C (stereo not given in full) | > 200 |
| 43 (≈ 76 µM) | 4.2 (≈ 7.42 µM) | 36 (≈ 63.6 µM) | 2 (≈ 3.53 µM) | C[C@H](CCCO)[C@H]1CC[C@H]2[C@@H]3[C@H](OCCCN)CC4C[C@H](OCCCN)CC[C@]4(C)[C@H]3C[C@H](OCCCN)[C@]12C (stereo not given in full) | 100 |
